ChEMBL document CHEMBL3351265
Calls of active or inactive are those of the source. The calls are words filed in the database; no cut-off is given here.

Tests used:
DB [1] = test: Reduction in EZH2 protein expression in human DB cells after 72 hrs by Western blot analysis; format: functional, cell-based
In short: (§1)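 DB (mutant EZH2) or Toledo (wild-type EZH2) DLBCL cells treated with compound for 72 h; lysed in RIPA buffer; 30 μg total protein resolved by SDS-PAGE, blotted to PVDF, probed for EZH2, EED, SUZ12 or H3K27me3 with HRP secondary and chemiluminescent detection; total histone H3 as loading control; 10 μM EPZ005687 as reference inhibitor.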

[2] = test system: Polycomb protein EED (Homo sapiens), O75530 [L246E]; conditions: 200 uM
SUD4 [3] = test: Antiproliferative activity against human SU-DHL4 cells at 5 uM after 7 days by CCK-8 assay in presence of 5 uM EPZ005687; format: functional, cell-based
DB [4] = test: Reduction in SUZ12 protein expression in human DB cells after 72 hrs by Western blot analysis; format: functional, cell-based; in short: as §1
[5] = Reduction in EZH2 protein expression in human Toledo cells after 72 hrs by Western blot analysis; format: functional, cell-based; in short: as §1
Pfeiffer [6] = test: Antiproliferative activity against human Pfeiffer cells at 5 uM after 7 days by CCK-8 assay in presence of 5 uM EPZ005687; format: functional, cell-based
SUD4 [7] = test: Antiproliferative activity against human SU-DHL4 cells after 7 days by CCK8 assay
SUD4 [8] = test: Antiproliferative activity against human SU-DHL4 cells after 7 days by CCK-8 assay; format: functional, cell-based
In short: (§2)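 DLBCL lines from ATCC grown in RPMI 1640 with 10% FBS and Pen/Strep; 1−2 × 10^4 cells per well seeded in serum-containing medium with compound, triplicate cultures; 7 days incubation; viability by CCK-8 absorbance at 450 nm (600 nm reference), expressed as percentage of absorbance relative to control cells.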

[9] = target: Polycomb protein EED (Homo sapiens) (UniProt O75530)
DB [10] = test: Antiproliferative activity against human DB cells after 7 days by CCK-8 assay; format: functional, cell-based; in short: as §2
[11] = test system: Polycomb protein EED (Homo sapiens), O75530 [F356Y]; conditions: 200 uM
DB [12] = test: Reduction in EED protein expression in human DB cells after 72 hrs by Western blot analysis; format: functional, cell-based; in short: as §1
SU-DHL-6 [13] = test: Antiproliferative activity against human SU-DHL6 cells after 7 days by CCK-8 assay; format: functional, cell-based; in short: as §2
[14] = target: Polycomb protein EED (Homo sapiens) (UniProt O75530); remark: listed apart in the source
Toledo [15] = test: Antiproliferative activity against human Toledo cells after 7 days by CCK-8 assay; format: functional, cell-based; in short: as §2
[16] = target: Polycomb protein EED (Homo sapiens) (UniProt O75530); remark: listed apart in the source
[17] = test system: Polycomb protein EED (Homo sapiens), O75530 [L353A]; conditions: 200 uM
SU-DHL-6 [18] = test: Antiproliferative activity against human SU-DHL6 cells at 5 uM after 7 days by CCK-8 assay in presence of 5 uM EPZ005687; format: functional, cell-based
Toledo [19] = test: Antiproliferative activity against human Toledo cells by flow cytometry
[20] = test system: Polycomb protein EED (Homo sapiens), O75530 [L315D]; conditions: 200 uM
DB [21] = test: Antiproliferative activity against shRNA-treated human DB cells at 2.5 to 15 uM after 3 days by Alamar blue assay; format: functional, cell-based
In short: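 DB cells transduced with lentiviral pSICOR shRNA (mock, shEED or shEZH2); 5000 cells per well in serum-containing medium with compound, triplicate cultures; 3 days incubation; alamar blue added, plates incubated at 37 °C and read at 560 nm.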

Pfeiffer [22] = test: Antiproliferative activity against human Pfeiffer cells after 7 days by CCK8 assay
Pfeiffer [23] = test: Antiproliferative activity against human Pfeiffer cells after 7 days by CCK-8 assay; format: functional, cell-based; in short: as §2
[24] = target: Polycomb protein EED (Homo sapiens) (UniProt O75530); remark: listed apart in the source
[25] = test system: Polycomb protein EED (Homo sapiens), O75530 [L123E]; conditions: 200 uM
[26] = Reduction in EED protein expression in human Toledo cells after 72 hrs by Western blot analysis; format: functional, cell-based; in short: as §1
[27] = target: Polycomb protein EED (Homo sapiens) (UniProt O75530); remark: listed apart in the source
SU-DHL-6 [28] = test: Antiproliferative activity against human SU-DHL6 cells after 7 days by CCK8 assay
DB [29] = test: Antiproliferative activity against human DB cells after 72 h by flow cytometry in presence of EPZ005687
Toledo [30] = test: Antiproliferative activity against human Toledo cells at 5 uM after 72 hrs by flow cytometry in presence of 5 uM EPZ005687
DB [31] = test: Antiproliferative activity against human DB cells at 5 uM after 72 hrs by flow cytometry in presence of 5 uM EPZ005687
[32] = test system: Polycomb protein EED (Homo sapiens), O75530 [V112E]; conditions: 200 uM
[33] = Reduction in SUZ12 protein expression in human Toledo cells after 72 hrs by Western blot analysis; format: functional, cell-based; in short: as §1
DB [34] = test: Reduction in EED protein expression in human DB cells at 7.5 to 30 uM after 72 hrs by Western blot analysis; format: functional, cell-based; in short: as §1
[35] = Reduction in SUZ12 protein expression in human Toledo cells at 2 to 8 uM after 72 hrs by Western blot analysis; format: functional, cell-based; in short: as §1
DB [36] = test: Reduction in SUZ12 protein expression in human DB cells at 7.5 to 30 uM after 72 hrs by Western blot analysis; format: functional, cell-based; in short: as §1
[37] = Reduction in EED protein expression in human Toledo cells at 2 to 8 uM after 72 hrs by Western blot analysis; format: functional, cell-based; in short: as §1
[38] = Reduction in EZH2 protein expression in human Toledo cells at 2 to 8 uM after 72 hrs by Western blot analysis; format: functional, cell-based; in short: as §1
DB [39] = test: Reduction in EZH2 protein expression in human DB cells at 7.5 to 30 uM after 72 hrs by Western blot analysis; format: functional, cell-based; in short: as §1
[40] = Reduction in EZH2 protein expression in human Toledo cells at 10 uM after 72 hrs by Western blot analysis; format: functional, cell-based; in short: as §1
[41] = Reduction in SUZ12 protein expression in human Toledo cells at 10 uM after 72 hrs by Western blot analysis; format: functional, cell-based; in short: as §1
DB [42] = test: Reduction in EED protein expression in human DB cells at 10 uM after 72 hrs by Western blot analysis; format: functional, cell-based; in short: as §1
DB [43] = test: Reduction in EZH2 protein expression in human DB cells at 10 uM after 72 hrs by Western blot analysis; format: functional, cell-based; in short: as §1
DB [44] = test: Reduction in SUZ12 protein expression in human DB cells at 10 uM after 72 hrs by Western blot analysis; format: functional, cell-based; in short: as §1
[45] = Reduction in EED protein expression in human Toledo cells at 10 uM after 72 hrs by Western blot analysis; format: functional, cell-based; in short: as §1

Chain of Polycomb protein EED (Homo sapiens) (O75530 2-441 limits assumed): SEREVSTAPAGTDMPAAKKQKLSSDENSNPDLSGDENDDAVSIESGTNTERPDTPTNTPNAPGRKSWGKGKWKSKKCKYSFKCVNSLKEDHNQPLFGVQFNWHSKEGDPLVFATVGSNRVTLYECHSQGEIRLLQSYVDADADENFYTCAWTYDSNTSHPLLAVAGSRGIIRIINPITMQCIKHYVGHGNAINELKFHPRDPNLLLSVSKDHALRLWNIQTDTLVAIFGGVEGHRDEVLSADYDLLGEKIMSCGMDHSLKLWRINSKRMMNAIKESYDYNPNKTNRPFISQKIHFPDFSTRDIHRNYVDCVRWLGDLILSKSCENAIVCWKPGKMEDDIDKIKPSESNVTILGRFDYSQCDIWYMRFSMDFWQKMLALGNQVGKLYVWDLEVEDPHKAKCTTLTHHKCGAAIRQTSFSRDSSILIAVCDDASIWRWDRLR
Chain of Polycomb protein EED (Homo sapiens), O75530 [V112E] (O75530 whole entry V112E): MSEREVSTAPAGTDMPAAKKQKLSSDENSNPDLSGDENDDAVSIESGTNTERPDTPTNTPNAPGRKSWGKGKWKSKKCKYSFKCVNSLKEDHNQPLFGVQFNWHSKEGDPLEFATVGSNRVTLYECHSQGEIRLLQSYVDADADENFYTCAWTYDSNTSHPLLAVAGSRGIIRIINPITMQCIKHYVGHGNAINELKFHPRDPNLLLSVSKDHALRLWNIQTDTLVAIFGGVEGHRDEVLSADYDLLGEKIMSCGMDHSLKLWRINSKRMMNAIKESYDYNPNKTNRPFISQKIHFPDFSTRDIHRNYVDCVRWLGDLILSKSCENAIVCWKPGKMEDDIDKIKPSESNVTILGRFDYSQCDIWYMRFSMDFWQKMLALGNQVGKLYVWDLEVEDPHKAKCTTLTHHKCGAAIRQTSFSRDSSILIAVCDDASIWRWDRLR
Chain of Polycomb protein EED (Homo sapiens), O75530 [L123E] (O75530 whole entry L123E): as the sequence (O75530 whole entry V112E) above, with E112V, L123E counted along it
Chain of Polycomb protein EED (Homo sapiens), O75530 [L353A] (O75530 whole entry L353A): as the sequence (O75530 whole entry V112E) above, with E112V, L353A counted along it
Chain of Polycomb protein EED (Homo sapiens), O75530 [L315D] (O75530 whole entry L315D): as the sequence (O75530 whole entry V112E) above, with E112V, L315D counted along it
Chain of Polycomb protein EED (Homo sapiens), O75530 [L246E] (O75530 whole entry L246E): as the sequence (O75530 whole entry V112E) above, with E112V, L246E counted along it
Chain of Polycomb protein EED (Homo sapiens), O75530 [F356Y] (O75530 whole entry F356Y): as the sequence (O75530 whole entry V112E) above, with E112V, F356Y counted along it

For COc1ccc(CCN2CCC(Nc3nc4ccccc4n3Cc3ccc(F)cc3)CC2)cc1, the Activity (DB [1]) was “Active”, the Tm [2] was 38.1 °C and the Activity (SUD4 [3]) was “Active”. For the same compound, the Activity (DB [4]) was “Active”, the Activity [5] was “Active” and the Activity (Pfeiffer [6]) was “Active”. For the same compound, the Activity (SUD4 [7]) was “Active”, the Activity (SUD4 [8]) was “Active” and the ΔTm [9] was 4.29 °C. For the same compound, the Activity (DB [10]) was “Active”, the Tm [11] was 38.2 °C and the Activity (DB [12]) was “Active”. The Activity (SU-DHL-6 [13]) was “Active”, the ΔTm [14] was 4.08 °C and the Activity (Toledo [15]) was “Active”. The ΔTm [16] was 3.44 °C, the Tm [17] was 38.2 °C and the Activity (SU-DHL-6 [18]) was “Active”. The Activity (Toledo [19]) was “Active”, the Tm [20] was 38.1 °C and the Activity (DB [21]) was “inactive”. For the same compound, the Activity (Pfeiffer [22]) was “Active”, the Activity (Pfeiffer [23]) was “Active” and the ΔTm [24] was 2 °C. For the same compound, the Tm [25] was 38.2 °C, the Activity [26] was “Active” and the ΔTm [27] was 1.64 °C. The Activity (SU-DHL-6 [28]) was “Active”, the Activity (DB [29]) was “Active” and the Activity (Toledo [30]) was “Active”. The Activity (DB [31]) was “Active”, the Tm [32] was 38.2 °C and the Activity [33] was “Active”.

In the case of COc1cccc2c1C(=O)c1c(O)c3c(c(O)c1C2=O)C[C@@](O)(C(=O)CO)C[C@@H]3O[C@H]1C[C@H](N)[C@H](O)[C@H](C)O1, the Activity (DB [34]) is reported as “inactive”, the Activity [35] is reported as “inactive” and the Activity (DB [36]) is reported as “inactive”. The Activity [37] was “inactive”, the Activity [38] was “inactive” and the Activity (DB [39]) was “inactive”.

With Cc1cc(C)c(CNC(=O)c2cc(-c3ccc(CN4CCOCC4)cc3)cc3c2cnn3C2CCCC2)c(=O)[nH]1 the Activity [40] was “inactive”, the Activity [41] was “inactive” and the Activity (DB [42]) was “inactive”. For the same compound, the Activity (DB [43]) was “inactive”, the Activity (DB [44]) was “inactive” and the Activity [45] was “inactive”.
